The values below come from ChEMBL document CHEMBL1133361, “Synthesis and biological activity of peptidyl aldehyde urokinase inhibitors” (Bioorg Med Chem Lett, 2000).

The target of data set [1] is Tissue-type plasminogen activator (Homo sapiens, UniProt P00750). The data set can be described thus: The compound was tested in vitro for its inhibitory activity against human t-PA enzyme, activity expressed as IC50. In short, it runs like this: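 Human t-PA (1 nM final) was tested for cleavage of chromogenic substrate Pefachrome t-PA. IC50 was taken as the inhibitor concentration giving 50% inhibition of substrate cleavage.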

The next data set addresses Plasminogen (Homo sapiens, UniProt P00747). The data set can be described thus: The compound was tested in vitro for its inhibitory activity against human Plasmin enzyme, activity expressed as IC50.
The target in data set [2] is Urokinase-type plasminogen activator (Homo sapiens, UniProt P00749). The data set can be described thus: The compound was tested in vitro for its inhibitory activity against human urokinase enzyme, activity expressed as IC50.
Data set [3] in a line: Total concentration in rat plasma after administration of 50 mg/kg dose through subcutaneous route. The settings on record: sc.
Data set [4] is described as follows: Area under curve in rat plasma after administration of 50 mg/kg dose through subcutaneous route. Particulars: sc.
The nature of data set [5]: Apparent terminal elimination half-life in rat plasma after administration of 50 mg/kg dose through subcutaneous route. Particulars: sc.
Data set [6] in a line: Maximum concentration in rat plasma after administration of 50 mg/kg dose through subcutaneous route. Particulars: sc.
Data set [7] can be described thus: Maximum concentration in rat plasma after administration of 50 mg/kg dose through subcutaneous route. The format is ADME, organism-based. Set-up: dose 50 mg/kg, route subcutaneous. Particulars: sc. The essentials:
(§1)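 Rats (n=3) received 50 mg/kg subcutaneously. Plasma was sampled over 24 h after dosing the parent aldehyde, or over 30 h after dosing its carbonate prodrug, with parent and prodrug measured. Levels were quantified by solid-phase extraction and HPLC mass spectrometry, and half-life and Cmax were taken from the concentration-time profile.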

A short description of data set [8]: Apparent terminal elimination half-life in dog after administration of 20 mg/kg dose through peroral route. Format: ADME, organism-based, Canis lupus familiaris. The settings on record: in vivo, po. More on the design: dose 20 mg/kg, route oral. In short, it runs like this: (§2)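 Conscious dogs (n=3) were given a single 20 mg/kg oral dose. Plasma drug levels were quantified by solid-phase extraction followed by HPLC mass spectrometry, and elimination half-life, Cmax and AUC were derived from the plasma concentration-time profile.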

Data set [9] is described as follows: Area under curve in dog after administration of 20 mg/kg dose through peroral route. Set-up: dose 20 mg/kg, route oral. The settings on record: in vivo, po. The format is ADME, organism-based, Canis lupus familiaris. The essentials:
as §2

A short description of data set [10]: Apparent terminal elimination half-life in rat plasma after administration of 50 mg/kg dose through subcutaneous route. Format: ADME, organism-based. More on the design: dose 50 mg/kg, route subcutaneous. Particulars: sc. In short, it runs like this: as §1
The nature of data set [11]: Apparent terminal elimination half-life in rat plasma after administration of 50 mg/kg dose through subcutaneous route. The settings on record: sc. The source holds these as a separate data set.
Data set [12] in a line: Maximum concentration in dog after administration of 20 mg/kg dose through peroral route. The format is ADME, organism-based, Canis lupus familiaris. More on the design: dose 20 mg/kg, route oral. The settings on record: in vivo, po. In short, it runs like this:
as §2

Chain of Tissue-type plasminogen activator (P00750 whole entry): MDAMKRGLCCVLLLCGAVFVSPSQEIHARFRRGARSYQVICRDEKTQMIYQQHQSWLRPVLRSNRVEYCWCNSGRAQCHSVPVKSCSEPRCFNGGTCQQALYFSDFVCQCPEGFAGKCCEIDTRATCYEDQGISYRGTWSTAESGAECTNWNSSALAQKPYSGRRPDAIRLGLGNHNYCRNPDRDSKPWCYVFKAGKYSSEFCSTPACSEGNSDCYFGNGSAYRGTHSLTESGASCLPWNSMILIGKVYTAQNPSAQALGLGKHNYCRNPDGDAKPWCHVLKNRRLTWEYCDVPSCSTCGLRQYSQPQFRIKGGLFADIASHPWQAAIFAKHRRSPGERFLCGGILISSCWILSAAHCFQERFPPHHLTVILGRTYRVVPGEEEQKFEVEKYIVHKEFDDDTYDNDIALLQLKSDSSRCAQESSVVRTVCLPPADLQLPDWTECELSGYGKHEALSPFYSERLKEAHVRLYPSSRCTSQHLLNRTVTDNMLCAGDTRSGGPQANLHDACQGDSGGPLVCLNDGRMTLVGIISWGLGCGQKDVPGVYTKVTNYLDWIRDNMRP
Chain of Plasminogen (P00747 97-580 limits assumed): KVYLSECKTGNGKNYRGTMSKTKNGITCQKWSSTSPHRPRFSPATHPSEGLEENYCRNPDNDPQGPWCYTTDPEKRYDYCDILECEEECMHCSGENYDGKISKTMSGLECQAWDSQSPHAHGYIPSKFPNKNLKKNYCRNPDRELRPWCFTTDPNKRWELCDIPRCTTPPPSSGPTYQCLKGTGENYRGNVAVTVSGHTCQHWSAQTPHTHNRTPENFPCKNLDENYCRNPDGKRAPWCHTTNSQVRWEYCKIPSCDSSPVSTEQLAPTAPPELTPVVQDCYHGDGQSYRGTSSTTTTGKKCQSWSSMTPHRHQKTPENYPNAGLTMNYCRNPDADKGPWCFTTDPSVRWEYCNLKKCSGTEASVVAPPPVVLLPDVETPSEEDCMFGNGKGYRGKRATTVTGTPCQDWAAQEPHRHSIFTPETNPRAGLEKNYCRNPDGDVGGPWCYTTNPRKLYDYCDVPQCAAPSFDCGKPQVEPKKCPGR
Chain of Plasminogen (P00747 581-810 limits assumed): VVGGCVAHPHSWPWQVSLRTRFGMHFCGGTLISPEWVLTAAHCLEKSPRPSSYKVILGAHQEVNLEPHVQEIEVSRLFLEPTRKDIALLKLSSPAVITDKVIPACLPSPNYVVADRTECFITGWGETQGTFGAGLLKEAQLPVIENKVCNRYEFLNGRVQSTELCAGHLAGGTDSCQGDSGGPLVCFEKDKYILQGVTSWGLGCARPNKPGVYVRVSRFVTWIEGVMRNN

Turning to `C[C@H](NC(=O)[C@@H](CO)NC(=O)OCc1ccccc1)C(=O)N[C@H]1CCCN(C(=N)N)C1O` (some centres not stated), the IC50 in [1] is greater than 2500 nM; against Plasminogen, 904 nM.

`C[C@H](NC(=O)[C@@H](CO)NS(=O)(=O)c1ccccc1)C(=O)N[C@H]1CCCN(C(=N)N)C1O` (some centres not stated): the half-maximal inhibitory concentration (IC50) in data set [1] is greater than 2500 nM; on Plasminogen, 1170 nM.

Consider `C[C@H](NC(=O)[C@@H](CO)NS(=O)(=O)CCc1ccccc1)C(=O)N[C@H]1CCCN(C(=N)N)C1O` (some centres not stated), for which the half-inhibitory concentration (IC50) in data set [1] was greater than 2500 nM; against Plasminogen it was 367 nM; in data set [2], 3.1 nM.

For `C[C@H](NC(=O)[C@@](C)(CO)NC(=O)OCc1ccccc1)C(=O)N[C@H]1CCCN(C(=N)N)C1O` (some centres not stated), the concentration for half-maximal inhibition (IC50) (in [1]; against Plasminogen; in data set [2]) was greater than 2500 nM throughout.

For `CC(O)[C@@H](NC(=O)OCc1ccccc1)C(=O)N[C@@H](C)C(=O)N[C@H]1CCCN(C(=N)N)C1O` (some centres not stated), the IC50 in data set [1] was greater than 2500 nM; at Plasminogen it was 699 nM; in data set [2], 261 nM.

With `CC(C)COC(=O)N[C@H](COC(=O)O)C(=O)N[C@@H](C)C(=O)N[C@H]1CCCN(C(=N)N)C1O.O=C(O)C(F)(F)F` (some centres not stated), the Tmax in data set [3] amounted to 2.67 h. The compound also gave an exposure (AUC) in data set [4] of 38600 ng·h/mL. In addition, in [5], the half-life was 10.7 h. In data set [6], this compound showed a Cmax of 2300 ng/mL.

As for `N=C(N)N1CCC[C@H](NC(=O)C2CCN2C(=O)[C@@H](CO)NC(=O)OCc2ccccc2)C1O` (some centres not stated), the IC50 was greater than 2500 nM in [1], 482 nM at Plasminogen and 11 nM in [2].

`C[C@@H](NC(=O)[C@@H](CO)NC(=O)OCc1ccccc1)C(=O)N[C@H]1CCCN(C(=N)N)C1O` (some centres not stated): the IC50 (in [1]; at Plasminogen; in data set [2]) was greater than 2500 nM in each case.

With `C[C@H](NC(=O)[C@@H](CO)NS(=O)(=O)Cc1ccccc1)C(=O)N[C@H]1CCCN(C(=N)N)C1O` (some centres not stated), the IC50 was greater than 2500 nM in [1], 275 nM at Plasminogen and 5.1 nM in [2].

For `N=C(N)N1CCC[C@@H](NC(=O)[C@H]2CCCCN2C(=O)[C@@H](CO)NC(=O)OCc2ccccc2)C1O` (some centres not stated), the IC50 in data set [1] was greater than 2500 nM; in [2], 101 nM.

For the compound `CC(C)COC(=O)N[C@H](CO)C(=O)N[C@@H](C)C(=O)N[C@H]1CCCN(C(=N)N)C1O.O=C(O)C(F)(F)F` (some centres not stated), the IC50 is greater than 2500 nM in [1], 1460 nM against Plasminogen and 23.1 nM in data set [2]. Moreover, in data set [3], the time of peak concentration (Tmax) was determined as 2.33 h. Besides, the figures for the Cmax in [7], in data set [12] and in data set [6] were 4700 ng/mL, 22900 ng/mL and 4700 ng/mL, respectively. Moreover, the half-life in data set [8] is 0.85 h; in data set [10] it was 5 h; in data set [11] it was 5 h. The results for the area under the curve (AUC) in [9] and in data set [4] were 38900 ng·h/mL and 44500 ng·h/mL, respectively.

Regarding `N=C(N)N1CCCC(NC(=O)[C@H]2CCCN2C(=O)C(CO)NC(=O)OCc2ccccc2)C1O` (some centres not stated), the 50% inhibitory concentration (IC50) in data set [1] is greater than 2500 nM; at Plasminogen it was 125 nM.
